For 30 molecules, inhibition and IC50 results are on record in PubChem BioAssay AID624164 (Southern Research Specialized Biocontainment Screening …, 2012).

One may read the IC50 as the concentration that inhibits the measured activity by half.

This assay concerns the target Leucine aminopeptidase (Plasmodium falciparum (isolate 3D7)) (UniProt Q8IL11). Put plainly: PFM17LAP inhibitors, dose response, selectivity assay for PFM1AAP inhibitor project, biochemical, QFRET, H-Leu-NHMec substrate, set 3 (AID 624164). Conditions: purified rPFM17LAP, H-Leu-NHMec fluorogenic cleavage. An outline of the steps: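 Assay system – recombinant PFM17LAP enzyme · Quantity – enzyme 5 µg/mL · Measured by – fluorescence of released NHMec, excitation 370 nm, emission 460 nm · Doses – 10-point twofold series, 100 to 0.2 µM, 2% DMSO · Timing – enzyme reaction with compound, 90 min at room temperature · Control set – enzyme-free background · Reagent – H-Leu-NHMec 0.1 mM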

Active and inactive are the calls of the source.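 How the source made its calls: active means inhibition of 30% or more at any tested concentration; inactive means the rest.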

Sequence of Leucine aminopeptidase (Plasmodium falciparum (isolate 3D7)) (Q8IL11 whole entry, looked up): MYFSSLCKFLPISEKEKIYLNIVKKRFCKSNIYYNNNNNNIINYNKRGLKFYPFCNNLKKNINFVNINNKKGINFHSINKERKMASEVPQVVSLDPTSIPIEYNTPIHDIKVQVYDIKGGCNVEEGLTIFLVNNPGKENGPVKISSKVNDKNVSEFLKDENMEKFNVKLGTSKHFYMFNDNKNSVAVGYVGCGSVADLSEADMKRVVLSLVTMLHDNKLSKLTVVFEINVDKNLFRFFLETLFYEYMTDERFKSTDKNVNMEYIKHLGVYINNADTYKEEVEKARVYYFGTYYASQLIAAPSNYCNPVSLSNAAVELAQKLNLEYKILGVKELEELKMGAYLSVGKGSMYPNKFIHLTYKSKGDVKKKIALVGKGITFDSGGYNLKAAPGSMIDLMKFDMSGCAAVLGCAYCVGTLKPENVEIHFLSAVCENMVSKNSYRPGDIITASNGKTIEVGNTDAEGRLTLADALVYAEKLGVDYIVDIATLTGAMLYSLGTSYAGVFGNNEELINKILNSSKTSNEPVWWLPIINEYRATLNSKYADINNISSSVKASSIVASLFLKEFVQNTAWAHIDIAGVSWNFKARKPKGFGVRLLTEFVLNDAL

On to `O=C(Nc1ccc2c(c1)OCO2)C1CCN(S(=O)(=O)c2ccc(Cl)s2)CC1`, for which, under “at 100 µM (top of the series)”, the inhibition result is “inactive”.

In the case of `O=C(NCc1ccc(F)cc1)C1CCN(S(=O)(=O)c2sccc2Br)CC1`, the inhibition entry (at 100 µM (top of the series)) is “inactive”.

On to `O=C(NCc1ccc2c(c1)OCO2)C1CCN(S(=O)(=O)c2sccc2Br)CC1`, for which the inhibition entry (at 50 µM (top of the series)) was “inactive”.

`O=C(NCCc1ccc2c(c1)OCO2)C1CCN(S(=O)(=O)c2ccc(Br)s2)CC1`: the inhibition result (at 100 µM (top of the series)) was “inactive”.

With `O=C(NCc1ccccc1F)C1CCN(S(=O)(=O)c2cc(Br)c(Br)s2)CC1`, the inhibition result (at 100 µM (top of the series)) was “inactive”.

On to `O=C(Nc1ccc2c(c1)OCO2)C1CCN(S(=O)(=O)c2sccc2Br)CC1`, for which the inhibition entry (at 100 µM (top of the series)) was “inactive”.

In the case of `O=C(NCc1ccccc1F)C1CCN(S(=O)(=O)c2sccc2Br)CC1`, the inhibition entry (at 100 µM (top of the series)) is “inactive”.

With `O=C(NCc1cccc(F)c1)C1CCN(S(=O)(=O)c2cc(Br)c(Br)s2)CC1`, the inhibition entry (at 100 µM (top of the series)) was “inactive”.

Take `O=C(NCc1ccccc1F)C1CCN(S(=O)(=O)c2ccc(Br)s2)CC1`: the IC50 was 28.5 µM.

Consider `O=C(NCc1ccc2c(c1)OCO2)C1CCN(S(=O)(=O)c2ccc(Br)cc2)CC1`, for which the inhibition entry (at 100 µM (top of the series)) is “inactive”.

On to `O=C(NCc1cccc(F)c1)C1CCN(S(=O)(=O)c2ccc(Br)cc2)CC1`, for which the IC50 was 50.6 µM.

`O=C(NCCc1ccc2c(c1)OCO2)C1CCN(S(=O)(=O)c2ccc(Cl)s2)CC1`: the inhibition result (at 100 µM (top of the series)) was “inactive”.

As for `O=C(NCc1cccc(F)c1)C1CCN(S(=O)(=O)c2ccc(Br)s2)CC1`, the IC50 is 24.7 µM.

As for `O=C(NCCc1ccc2c(c1)OCO2)C1CCN(S(=O)(=O)c2sccc2Br)CC1`, for the setting “at 100 µM (top of the series)”, the inhibition entry was “inactive”.

Consider `O=C(NCCc1ccc2c(c1)OCO2)C1CCN(S(=O)(=O)c2cc(Br)c(Br)s2)CC1`, for which the inhibition entry (at 100 µM (top of the series)) was “inactive”.

Consider `O=C(Nc1ccc2c(c1)OCO2)C1CCN(S(=O)(=O)c2cc(Br)c(Br)s2)CC1`, for which the inhibition result (at 100 µM (top of the series)) was “inactive”.

As for `O=C(NCc1ccc(F)cc1)C1CCN(S(=O)(=O)c2ccc(Br)s2)CC1`, the IC50 was 44.3 µM.

On to `O=C(NCc1cccc(F)c1)C1CCN(S(=O)(=O)c2sccc2Br)CC1`, for which, under “at 100 µM (top of the series)”, the inhibition entry is “inactive”.

For the molecule `O=C(NCc1ccccc1F)C1CCN(S(=O)(=O)c2ccc(Br)cc2)CC1`, the IC50 was 82.3 µM.

Regarding `O=C(NCc1cccc(F)c1)C1CCN(S(=O)(=O)c2ccc(Cl)s2)CC1`, the IC50 is 50 µM.

For the molecule `O=C(Nc1ccc2c(c1)OCO2)C1CCN(S(=O)(=O)c2ccc(Br)cc2)CC1`, the inhibition entry (at 100 µM (top of the series)) was “inactive”.

For `O=C(NCc1ccc(F)cc1)C1CCN(S(=O)(=O)c2ccc(Cl)s2)CC1`, the IC50 is 43.6 µM.

Take `O=C(NCc1ccc(F)cc1)C1CCN(S(=O)(=O)c2ccc(Br)cc2)CC1`: under “at 100 µM (top of the series)”, the inhibition entry is “inactive”.

For `O=C(NCc1ccc2c(c1)OCO2)C1CCN(S(=O)(=O)c2ccc(Cl)s2)CC1`, the IC50 was 35.4 µM.

Consider `O=C(NCc1ccccc1F)C1CCN(S(=O)(=O)c2ccc(Cl)s2)CC1`, for which the IC50 was 50 µM.

Take `O=C(Nc1ccc2c(c1)OCO2)C1CCN(S(=O)(=O)c2ccc(Br)s2)CC1`: the inhibition entry (at 100 µM (top of the series)) is “inactive”.

As to `O=C(NCc1ccc2c(c1)OCO2)C1CCN(S(=O)(=O)c2ccc(Br)s2)CC1`, the IC50 is 16.4 µM.

With `O=C(NCc1ccc(F)cc1)C1CCN(S(=O)(=O)c2cc(Br)c(Br)s2)CC1`, the inhibition result (at 100 µM (top of the series)) is “inactive”.

Take `O=C(NCCc1ccc2c(c1)OCO2)C1CCN(S(=O)(=O)c2ccc(Br)cc2)CC1`: the inhibition result (at 100 µM (top of the series)) is “inactive”.

As for `O=C(NCc1ccc2c(c1)OCO2)C1CCN(S(=O)(=O)c2cc(Br)c(Br)s2)CC1`, the inhibition result (at 100 µM (top of the series)) is “inactive”.
